TAAR1 ag: human TAAR1 agonists, primary screen, Fluo-8 calcium fluorescence, CHO RD-HGA16 cells | Trace amine-associated receptor 1 (Homo sapiens), Q96RJ0 | vehicle wells 0%, saturating PEA agonist 100% | activation, % at 3 µM | 0.99% of 360,000 active | AID 624467, 2012;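 active = activation above the mean activation of all test compounds in the run plus 3 SD, cut at about 38% in these data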
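System: CHO RD-HGA16 cells carrying human TAAR1 plus Gα16; Incubation: 17-24 h seeding, 75 min 37 °C dye, 30 min RT; Measured by: Fluo-8 fluorescence, 5 s baseline then 140 s kinetic read; Control set: DMSO and PEA EC100; Replication: single well for each compound.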
OX1R antag-1: antagonists of human orexin 1 receptor (OX1R); Orexin/Hypocretin receptor type 1 (Homo sapiens), O43613; OX1R-expressing cells, FRET antagonist read-out; inhibition, % at 6.6 µM; 1.8% of 330,000 active; in the data active = inhibition mostly above about 38%, no sharp cut-off; inactive = mostly below about 40%;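 note: 0% = agonist challenge alone and 100% = reference antagonist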
OX1R antag-2: OX1R (HCRTR1) antagonists, primary screen, fluorescence, CHO/OX1R cells, Fluo-8 calcium, orexin A. Orexin/Hypocretin receptor type 1 (Homo sapiens), O43613. Fluo-8 calcium fluorescence. inhibition, % at 5 µM. 0.43% of 330,000 active;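 active = inhibition above its plate's threshold, mean inhibition of all tested compounds on the plate plus 3 SD, cut at about 37% in these data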;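 note: 0% = orexin A challenge wells and 100% = SB-334867-A antagonist wells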
CHO parental Ca: ATP-evoked calcium signal inhibitors, parental CHO, primary screen, counter-screen for OX1R antagonist project, cell-based, fluorescence, Fluo-8 calcium dye. parental CHO-K1, ATP-induced calcium, Fluo-8 fluorescence. inhibition, % at 5.6 µM. 0.63% of 330,000 active. AID 463079, 2010;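 active = inhibition above that plate's mean sample inhibition plus 3 SD, cut at about 26% in these data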;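 note: 0% = ATP-challenged DMSO wells and 100% = DMSO wells without ATP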
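Material: parental CHO cells / Compound: single nominal dose of 5.6 µM per compound / Signal: Fluo-8 fluorescence / Replicates: singlicate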
TAAR1 antagonist: human TAAR1 antagonists, primary screen, Fluo-8 calcium fluorescence, CHO RD-HGA16 cells; 1.5% of 360,000 active; antagonist; inhibition, % at 3 µM; AID 624466, 2012;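 active = inhibition above a per-plate cutoff, the mean inhibition of test compounds on that plate plus 3 SD, cut at about 49% in these data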;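 note: 0% = DMSO plus EC80 beta-PEA response and 100% = DMSO alone without agonist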
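Assay system: CHO-derived RD-HGA16 cells stably expressing human TAAR1 plus Gα16. Timing: 140 s kinetic read after compound, 140 s after agonist. Technique: kinetic Fluo-8 calcium fluorescence measurement. Measure: % inhibition of agonist calcium response.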
GPR7 antagonist: GPR7 receptor antagonists, primary screen, cell-based, fluorescence, single concentration | Neuropeptides B/W receptor type 1 (Homo sapiens), P48145 | GPR7-expressing cells, fluorescence antagonist assay | inhibition, % at 4.4 µM | 1.1% of 290,000 active; in the data active = inhibition above about 16%, passing the limit was not always enough;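 note: cells stimulated with the agonist NPW; 0% = agonist with vehicle and 100% = vehicle without agonist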
Target sequence (P48145 whole entry, looked up): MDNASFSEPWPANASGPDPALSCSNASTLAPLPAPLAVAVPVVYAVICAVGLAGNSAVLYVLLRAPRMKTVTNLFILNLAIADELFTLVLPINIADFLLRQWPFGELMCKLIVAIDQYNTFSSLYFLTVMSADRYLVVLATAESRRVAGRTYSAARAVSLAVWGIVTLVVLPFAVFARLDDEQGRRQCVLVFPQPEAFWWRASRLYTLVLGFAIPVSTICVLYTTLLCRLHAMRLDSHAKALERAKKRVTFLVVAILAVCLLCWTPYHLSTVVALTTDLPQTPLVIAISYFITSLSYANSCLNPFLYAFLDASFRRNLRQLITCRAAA
GPR7 antag cf: GPR7 receptor antagonists, confirmation, cell-based, fluorescence, single concentration. shares compounds with GPR7 antagonist. GPR7-expressing cells, calcium fluorescence antagonist mode. inhibition, % at 4.4 µM. 52% of 2,400 active. AID 1952, 2009; in the data active = inhibition above about 24%;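 note: stimulated with the GPR7 agonist NPW; 0% = agonist plus vehicle and 100% = vehicle alone without agonist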
MCHR1 antag: MCHR1 antagonists in cells, counter-screen for GPR7 antagonist project, cell-based, fluorescence, human; MCHR1-expressing cells, fluorescence antagonist assay; 62% of 2,400 active; shares compounds with GPR7 antagonist; inhibition, % at 4.4 µM; AID 2148, 2009; in the data active = inhibition above about 22%;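 note: 0% = vehicle with agonist and 100% = vehicle without agonist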
Numbers without * were called inactive; . = no result shown; ! = a repeat was not active. Hits are enriched below; roughly 4.5% of the tested compounds scored in any of these assays.

SMILES | TAAR1 ag | OX1R antag-1 | OX1R antag-2 | CHO parental Ca | TAAR1 antagonist | GPR7 antagonist | GPR7 antag cf | MCHR1 antag
O=C(Nc1ccccc1)Nc1cc(Cl)cc(Cl)c1 | 6.4 | 83.6* | 64.8* | 53.6* | 20.4 | 38.1* | 37.8* | 59.8*
Oc1ccccc1-c1nnc(-c2ccc(C(F)(F)F)cc2)o1 | -0.1 | 6.4 | -20.8 | -19.4 | -12.6 | -3.0 | . | .
CN(C)c1ccc(Nc2ccc([N+](=O)[O-])cn2)cc1 | -3.5 | 43.2* | -13.4 | 3.8 | -12.7 | 24.3* | 40.7* | 19.4
O=C(NCc1cccc(Cl)c1)c1ccc(-c2csnn2)cc1 | 1.0 | 3.1 | -12.3 | 13.7 | 20.4 | 24.9* | 14.6 | 12.0
O=C(N/N=C/c1ccccc1)c1cc(-c2ccc3c(c2)OCO3)n[nH]1 | 14.3 | 13.2 | -30.8 | -9.1 | 21.2 | 22.5* | -0.7 | 36.2*
CCSc1ncc(/C=N/Nc2ccc(Cl)cc2)n1C | 13.3 | 8.3 | -31.8 | -31.9 | -19.4 | 24.8* | 13.4 | 40.2*
O=C(Nc1ccccc1N1CCN(C(=O)c2ccccc2)CC1)c1ccc([N+](=O)[O-])o1 | 12.3 | . | . | . | 54.9* | 36.6* | 33.1* | 34.9*
CC1CCN(c2nc(CN3CCCCC3)nc3scc(-c4ccccc4)c23)CC1 | 13.5 | 11.3 | -26.3 | -17.4 | -12.1 | 22.8* | 32.4* | 31.6*
COC(=O)c1c(NC(=S)Nc2ccccc2Cl)sc(C)c1C | . | 16.8 | -39.2 | -14.5 | . | -2.1 | . | .
CC(=O)Nc1ccc(CCc2nc3ccccc3[nH]2)cc1 | 5.4 | 3.8 | 2.0 | 4.3 | -9.1 | -15.6 | . | .
COc1cccc(CNCCc2c[nH]c3ccccc23)c1OCc1ccc(F)cc1 | 28.0 | 15.9 | -2.3 | -9.2 | 31.8 | 25.2* | 45.8* | 65.4*
COc1ccc(S(=O)(=O)N2CCC(C(=O)NCCc3ccccc3)CC2)cc1 | 6.6 | 14.5 | -16.5 | -2.8 | -3.6 | 7.8 | . | .
CC(=O)NC(c1ccccc1)c1nc(-c2ccc(Cl)cc2)cs1 (stereo unspecified) | 0.9 | . | . | . | -11.2 | . | . | .
O=C(COC(=O)/C=C/c1ccco1)NCc1ccccc1 | 1.3 | 13.5 | -9.0 | -3.6 | -15.9 | 27.0* | -7.5 | -2.3
Cc1ccc(C)c(Nc2nc(-c3ccncc3)nc3ccccc23)c1 | 0.3 | 8.8 | -21.7 | -13.9 | 22.3 | -14.5 | . | .
O=C(NC1CCCC1)c1cccc(S(=O)(=O)Nc2ccccc2F)c1 | 1.5 | 9.1 | -9.8 | -13.7 | -12.2 | . | . | .
CCN(c1ccccc1)S(=O)(=O)c1cccc(C(=O)OCC(=O)c2c(N)n(C)c(=O)n(C)c2=O)c1 | 8.4 | . | . | . | 14.9 | . | . | .
COc1cc(C(=O)OCCCc2cc3ccccc3c(=O)o2)cc(OC)c1OC | 3.9 | 15.1 | -17.0 | -20.9 | 2.7 | . | . | .
CCCc1nnc(SCC(=O)Nc2ccc(NC(C)=O)cc2)n1-n1cccc1 | 4.7 | 1.6 | -37.8 | -18.6 | -9.2 | . | . | .
CCCN1/C(=C2/SC(=S)N(CC)C2=O)C=Cc2ccccc21 | 0.4 | 13.6 | -14.8 | -17.4 | -11.1 | 3.0 | . | .
C=C(C)CSc1nnc(-c2cccc(S(=O)(=O)N(C)C)c2)n1-c1cc(OC)ccc1OC | 12.4 | 20.8 | -23.6 | -28.8 | 20.2 | 31.5* | 34.6* | 9.1
CC(C)CN1CCCC(N2CCN(c3cccc(Cl)c3)CC2)C1 (stereo unspecified) | -0.4 | 7.0 | -42.0 | 4.1 | -2.2 | 27.4* | -5.9 | 0.4
COC(=O)COc1ccc(-c2ccc(F)cc2)cc1C=O | 3.3 | 5.6 | -6.8 | -9.9 | -0.3 | 32.8* | 31.0* | 34.9*
